Measurements: ChEMBL document CHEMBL5344467, “Improving Activity of New Arylurea Agents against Multidrug-Resistant and Biofilm-Producing Staphylococcus epidermidis” (ACS Med Chem Lett, 2024)
In brackets after ≈: the same amount, converted by molar mass. Activity calls are given as the source filed them. The rule behind the calls is not given here.

Experiments:
Cell membrane [1] = assay: Induction of cell membrane permeability Staphylococcus epidermidis clinical isolate 23 assessed as residual polarized cells at 0.4 ug/ml by Texas Red-H/FITC-H staining based flow cytometry (reference value: 69.6%); type: subcellular; conditions: dose 0.4 µg/ml
Method in brief: (§1)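 Membrane potential read by flow cytometry. Bacteria were stained with DiOC2, then exposed to the agent; red fluorescence marks polarized cells and green marks depolarized cells. CCCP served as the positive control and daptomycin as the depolarizing reference at 0.4 μg/mL. Test concentrations were 0.8, 1.6 and 3.125 μg/mL, with a 15 min exposure.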

Cell membrane [2] = assay: Induction of cell membrane permeability Staphylococcus epidermidis clinical isolate 23 assessed as depolarized cells at 0.4 ug/ml by Texas Red-H/FITC-H staining based flow cytometry (reference value: 2.7%); type: subcellular; conditions: dose 0.4 µg/ml; method in brief: as §1
Cell membrane [3] = assay: Induction of cell membrane permeability Staphylococcus epidermidis clinical isolate 23 assessed as residual polarized cells by Texas Red-H/FITC-H staining based flow cytometry (reference value: 69.6%); type: subcellular; method in brief: as §1
Cell membrane [4] = assay: Induction of cell membrane permeability Staphylococcus epidermidis clinical isolate 23 assessed as depolarized cells by Texas Red-H/FITC-H staining based flow cytometry (reference value: 2.7%); type: subcellular; method in brief: as §1
[5] = Selectivity index, ratio of IC50 for cytotoxicity against rat H9c2 cells to MIC for antibacterial activity against multidrug resistant Staphylococcus epidermidis clinical isolates; type: toxicity, cell-based; conditions: read-out: Selectivity Index
Method in brief: (§2)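 SI is IC50 divided by the mean MIC across clinical multidrug-resistant S. epidermidis isolates (81 strains). IC50 came from an MTT assay after 24 h treatment of H9c2 cardiomyocytes or BJ skin fibroblasts, n = 3. MIC was measured by broth microdilution.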

[6] = Selectivity index, ratio of IC50 for cytotoxicity against human BJ cells to MIC for antibacterial activity against multidrug resistant Staphylococcus epidermidis clinical isolates; type: toxicity, cell-based; conditions: read-out: Selectivity Index; method in brief: as §2
[7] = Selectivity index, ratio of IC50 for rat H9c2 cells to IC50 for human BJ cells; type: toxicity; conditions: H9c2 cells and BJ cells, read-out: Ratio IC50
[8] = test system: Staphylococcus epidermidis; assay: Antibiofilm activity against Staphylococcus epidermidis clinical isolates assessed as eradication of existing biofilms measured after 24 hrs by confocal laser scanning microscopy analysis; type: functional
[9] = test system: Staphylococcus epidermidis; assay: Antibiofilm activity against Staphylococcus epidermidis clinical isolates assessed as inhibition of biofilm formation measured after 24 hrs by confocal laser scanning microscopy analysis; type: functional
Acinetobacter baumannii = assay: Antibacterial activity against Acinetobacter baumannii ATCC 19606 assessed as inhibition of bacterial growth by broth microdilution method; type: functional
Escherichia coli = assay: Antibacterial activity against Escherichia coli ATCC 25922 assessed as inhibition of bacterial growth by broth microdilution method; type: functional
Pseudomonas aeruginosa = assay: Antibacterial activity against Pseudomonas aeruginosa ATCC 27853 assessed as inhibition of bacterial growth by broth microdilution method; type: functional
[10] = test system: Staphylococcus epidermidis; assay: Antibacterial activity against multidrug-resistant and biofilm producer Staphylococcus epidermidis ATCC 35984 assessed as inhibition of bacterial growth by broth microdilution method; type: functional
Method in brief: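 Preliminary MIC screen by broth microdilution against three reference strains (methicillin-susceptible, multidrug-resistant/biofilm-producing S. epidermidis, and biofilm-producing S. aureus); MIC reported in μg/mL.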

[11] = test system: Staphylococcus epidermidis; assay: Antibiofilm activity against Staphylococcus epidermidis clinical isolate 25 assessed as inhibition of biofilm formation measured after 24 hrs by confocal laser scanning microscopy analysis; type: functional
Method in brief: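 Clinical S. epidermidis strain no. 25 biofilm exposed to compound for 24 h, stained with FilmTracer SYPRO Ruby biofilm matrix stain, and imaged by confocal microscopy. Untreated compact biofilm served as control.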

[12] = test system: Staphylococcus epidermidis; assay: Bacteriostatic activity Staphylococcus epidermidis clinical isolate 44 at 0.4 to 25 ug/ml measured upto 1000 mins by broth microdilution method; type: functional, organism-based; conditions: dose 0.4-25 µg/ml
Cell membrane [13] = assay: Induction of cell membrane permeability Staphylococcus epidermidis clinical isolate 23 assessed as residual polarized cells at 0.8 ug/ml by Texas Red-H/FITC-H staining based flow cytometry (reference value: 69.6%); type: subcellular; conditions: dose 0.8 µg/ml
Method in brief: (§3)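 Clinical S. epidermidis no. 23 cells were first stained with DiOC2, then treated with compound. Membrane potential was read by flow cytometry within 15 min: red marks polarized cells, green marks depolarized cells. Controls were DiOC2-only cells (negative), CCCP (positive), and daptomycin at 0.4 μg/mL as a depolarizing reference.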

Cell membrane [14] = assay: Induction of cell membrane permeability Staphylococcus epidermidis clinical isolate 23 assessed as depolarized cells at 0.8 ug/ml by Texas Red-H/FITC-H staining based flow cytometry (reference value: 2.7%); type: subcellular; conditions: dose 0.8 µg/ml; method in brief: as §3
Cell membrane [15] = assay: Induction of cell membrane permeability Staphylococcus epidermidis clinical isolate 23 assessed as residual polarized cells at 1.6 ug/ml by Texas Red-H/FITC-H staining based flow cytometry (reference value: 69.6%); type: subcellular; conditions: dose 1.6 µg/ml
Method in brief: (§4)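 Cells stained with DiOC2, then exposed to test agent (0.8, 1.6, 3.125 μg/mL tested); CCCP positive control, daptomycin 0.4 μg/mL reference depolarizer, DiOC2-only negative control. Membrane potential read by flow cytometry as red (polarized) versus green (depolarized) cell populations; depolarization assessed within 15 min.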

Cell membrane [16] = assay: Induction of cell membrane permeability Staphylococcus epidermidis clinical isolate 23 assessed as depolarized cells at 1.6 ug/ml by Texas Red-H/FITC-H staining based flow cytometry (reference value: 2.7%); type: subcellular; conditions: dose 1.6 µg/ml; method in brief: as §4
Cell membrane [17] = assay: Induction of cell membrane permeability Staphylococcus epidermidis clinical isolate 23 assessed as depolarized cells at 3.125 ug/ml by Texas Red-H/FITC-H staining based flow cytometry (reference value: 2.7%); type: subcellular; conditions: dose 3.125 µg/ml; method in brief: as §3

`CCCCCCCCCC(=O)N[C@@H](Cc1c[nH]c2ccccc12)C(=O)N[C@H](CC(N)=O)C(=O)N[C@@H](CC(=O)O)C(=O)N[C@@H]1C(=O)NCC(=O)N[C@@H](CCCN)C(=O)N[C@@H](CC(=O)O)C(=O)N[C@H](C)C(=O)N[C@@H](CC(=O)O)C(=O)NCC(=O)N[C@H](CO)C(=O)N[C@@H]([C@H](C)CC(=O)O)C(=O)N[C@@H](CC(=O)c2ccccc2N)C(=O)O[C@@H]1C` showed an Activity (Cell membrane [1]) of 1.3% and an Activity (Cell membrane [2]) of 7.2%.
In the case of `N#CC(C#N)=NNc1cccc(Cl)c1`, the Activity (Cell membrane [3]) is reported as 0.1% and the Activity (Cell membrane [4]) is reported as 73.4%.
`O=S(=O)(NC1CCN(CCC(Oc2ccc(C(F)(F)F)cc2)c2ccccc2)CC1)c1cccc(Cl)c1` (racemic) gave a selectivity ratio [5] of 0.7, a selectivity ratio [6] of 0.4 and a selectivity ratio [7] of 2. The MBEC90 [8] was “>=125 ug ml-1” and the MBIC90 [9] was “>=125 ug ml-1”.
`O=S(=O)(NC1CCN(CCC(Oc2ccc(C(F)(F)F)cc2)c2cccs2)CC1)c1cccc(Cl)c1` (racemic) showed a selectivity ratio [5] of 2.8, a selectivity ratio [6] of 1 and a selectivity ratio [7] of 2. For the same compound, the MBEC90 [8] was “>=125 ug ml-1” and the MBIC90 [9] was “>=125 ug ml-1”.
`O=S(=O)(NC1CCN(CCC(Oc2cccc(C(F)(F)F)c2)c2ccccc2)CC1)c1cccc(Cl)c1` (racemic) showed an MIC (Acinetobacter baumannii) of no less than 25 µg/mL, an MIC (Escherichia coli) of no less than 25 µg/mL and an MIC (Pseudomonas aeruginosa) of no less than 25 µg/mL.
In the case of `O=S(=O)(NC1CCN(CCC(Oc2ccc(C(F)(F)F)cc2)c2cccs2)CC1)c1cccc(C(F)(F)F)c1` (racemic), the MIC [10] is reported as 0.2 µg/mL (≈ 0.337 µM).
Work on `O=C(Nc1cccc(Cl)c1)NC1CCN(CCC(Oc2ccc(C(F)(F)F)cc2)c2cccs2)CC1` (racemic) yielded a selectivity ratio [5] of 15.3, a selectivity ratio [6] of 7.5 and an MIC (Acinetobacter baumannii) greater than 50 µg/mL. The MIC (Escherichia coli) was greater than 50 µg/mL, the MIC (Pseudomonas aeruginosa) was greater than 50 µg/mL and the selectivity ratio [7] was 2. The MBIC [11] was 7.8 µg/mL, the MBEC90 [8] was 31.25 µg/mL and the MBIC90 [9] was 31.25 µg/mL. For the same compound, the Activity [12] was “Active”, the Activity (Cell membrane [13]) was 43.5% and the Activity (Cell membrane [14]) was 34.7%. The Activity (Cell membrane [15]) was 1.9%, the Activity (Cell membrane [16]) was 72.4% and the Activity (Cell membrane [17]) was 55.2%.
`O=S(=O)(NC1CCN(CCC(Oc2ccc(C(F)(F)F)cc2)c2cccs2)CC1)c1cccc(Br)c1` (racemic) showed an MIC [10] of 0.4 µg/mL (≈ 0.663 µM).
Work on `CC(=O)NC[C@H]1CN(c2ccc(N3CCOCC3)c(F)c2)C(=O)O1` [LINEZOLID] yielded a selectivity ratio [5] of 7.3, an MBEC90 [8] of 50 µg/mL and an MBIC90 [9] of 50 µg/mL. For the same compound, the Activity [12] was “Active”.
